Beta apoptosis: blocks beta cell apoptosis | hit rate 0.8% among 300,000 | protection from apoptosis, % (test concentration not listed) | INS-1E cytokine-induced death, ATP luminescence, 48 h; percent of positive-control rescue, neutral wells zero | AID 435005;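 active means Every replicate reaches about 75%, or at least half do and their mean reaches it too, limit read from the data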;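 further: higher means more ATP so stronger rescue from cytokine killing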
Calb FLC: affects C. albicans growth with fluconazole | C. albicans CaCi-2 (fluconazole-resistant clinical isolate) + fluconazole, Alamar Blue growth, 48 h | growth inhibition, % (concentration not given with the values) | hit rate 0.57% among 300,000 | AID 1979;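 active means growth inhibition above about 58% in most replicates, limit read from the data, passing the limit was not always enough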;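 further: all wells also contain fluconazole at 8 µg/ml as a sub-toxic cotreatment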
NALP3 yeast inh: inhibitors of NALP3 inflammasome in yeast; hit rate 0.39% among 330,000; Yeast reconstituted NLRP3/ASC/caspase-1, beta-gal luminescence, 24 h; inhibition, % at 10 µM; AID 2825;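 active means inhibition of 50% or more; inactive means inhibition below 50%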
Mdm2 MdmX PPI: inhibitors of human Mdm2/MdmX interaction; O15151+Q00987; inhibition, % at 8 µM; hit rate 3% among 330,000; SaOS-2 split-luciferase Mdm2/MdmX complementation, luminescence;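 active means inhibition of at least 50% at 8 µM in the primary screen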
CSC inhib: cancer stem cell inhibition; cancer stem cell-like cells viability, luminescence; inhibition, % at 7.5 µM; hit rate 1.1% among 300,000; in the data active means inhibition above about 75%; tested in HMLE shEcad cells
T cruzi repl: blocks replication of Trypanosoma cruzi; hit rate 1.4% among 300,000; T. cruzi beta-gal in NIH3T3, luminescence, 90 h; inhibition, % (no concentration beside the values); AID 1885;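 active means mean inhibition across valid replicates above about 55%, limit read from the data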;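 further: signal also drops with host cell toxicity which is not excluded here; higher percent means less beta-gal luminescence so fewer parasites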
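Incubation – ≥90 h infection period, 3 h prior cell attachment · System – NIH/3T3 fibroblasts plus reporter T. cruzi · Doses – compound pinned at 50 nL/well, DMSO · Read-out basis – percent inhibition of parasite-derived β-gal signal · Signal – luminescent β-galactosidase signal after 60 min lysis · Also added – 5000 T. cruzi trypomastigotes/well · Medium – Low-serum DMEM with 2% FBS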
Mdm2 MdmX conf: human Mdm2/MdmX binding inhibition, confirmed. inhibition, % at 8 µM. hit rate 55% among 10,000. shares compounds with Mdm2 MdmX PPI. luminescent assay; in the data active means inhibition above about 40%
FLuc counter: inhibits full-length luciferase, flagging false Mdm2/MdmX hits; AID 504607; inhibition, % at 8 µM; hit rate 77% among 6,200; SaOS-2 full-length luciferase counterscreen, luminescence; shares compounds with Mdm2 MdmX PPI;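 active means mean inhibition at 8 µM reaching about 37%, which flags the compound as non-specific, limit read from the data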;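 further: p53-null SaOS-2 cells with luciferase driven by a doxycycline-inducible promoter; compound on cells about two nights before reading with doxycycline added after day one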
Large screens that a line does not name were inactive (follow-up assays come after a bar, where shown). Hits are enriched below; roughly 5.3% of the tested compounds scored in any of these assays.

Oc1c(Cl)cc(Cl)cc1C=Nc1ccc(Br)cc1	Mdm2 MdmX PPI 92 (no result: CSC inhib) | Mdm2 MdmX conf 52 | FLuc counter 60
Cc1ccc(CNC(=O)CCS(=O)(=O)c2ccc3c(c2)CC(C)N3C(=O)C2CC2)cc1 (centres undefined)	Mdm2 MdmX PPI 63 | Mdm2 MdmX conf 49 | FLuc counter 50
CCOc1cc(/C=N/NC(=O)Cn2nc([N+](=O)[O-])cc2C)cc(Br)c1OCc1ccccc1F	Mdm2 MdmX PPI 50.8 (no result: CSC inhib) | Mdm2 MdmX conf inactive
CC1=CC(C)(C)n2c(O)c(C3=NC(=S)NC3=O)c3cc(OC(=O)c4cccc5ccccc45)cc1c32	Mdm2 MdmX PPI 77 | Mdm2 MdmX conf inactive
Cc1ccc(CNC(=O)c2ccc3c(=O)c(O)c(-c4ccc(C)cc4)[nH]c3c2)cc1	Mdm2 MdmX PPI 58, T cruzi repl 60 | Mdm2 MdmX conf 55 | FLuc counter inactive
Cc1ccc(S(=O)(=O)c2cc3c(=O)n4cccc(C)c4nc3n(Cc3ccncc3)c2=N)cc1	Mdm2 MdmX PPI 52.6 | Mdm2 MdmX conf inactive
CC(C)C[C@@H]1NC(=O)N(CCN2CCOCC2)C1=O	none
CC(C)=CCc1c2c(c(O)c3c(=O)c4c(oc13)-c1cc(O)c(O)cc1OC4C=C(C)C)C=CC(C)(C)O2 (centres undefined)	Calb FLC 89, Mdm2 MdmX PPI 83 | Mdm2 MdmX conf 42 | FLuc counter inactive
Cc1ccc(NC(=O)c2ccccc2OCc2ccc([N+](=O)[O-])cc2)nc1	Mdm2 MdmX PPI 76 | Mdm2 MdmX conf 60 | FLuc counter 92
Cn1c(Cl)c(/C=N/OC(=O)c2ccccc2Cl)c2ccccc21	none
Cc1cc(C)c2nc(-c3ccccn3)cc(C(=O)NCc3cc(C)n(C)n3)c2c1	none
CCc1ccc(-c2cc3c(=O)n(CC(=O)NCCCN4CCC(Cc5ccccc5)CC4)nc(C)n3n2)cc1	Mdm2 MdmX PPI 100 | Mdm2 MdmX conf 99 | FLuc counter 53
O=C(OC(c1ccc(NS(=O)(=O)c2ccccc2)cc1)(C(F)(F)F)C(F)(F)F)c1ccccc1	none
COc1ccc(Br)cc1CN1CCN(Cc2c[nH]c3ccccc23)CC1	Beta apoptosis 79, Mdm2 MdmX PPI 69 | Mdm2 MdmX conf inactive | FLuc counter 83
Fc1ccc(Oc2nc(-c3ccccn3)nc3ccccc23)cc1	Beta apoptosis 77, Mdm2 MdmX PPI 57 | Mdm2 MdmX conf inactive
C/C(=N\NC(=S)Nc1cc(S(=O)(=O)N2CCOCC2)ccc1Cl)c1ccc(N2CCOCC2)cc1	none
COc1ccc(-n2nc(C(=O)c3cccs3)cc(-c3nc4ccccc4[nH]3)c2=N)cc1	Mdm2 MdmX PPI 97.5, T cruzi repl 72.7 | Mdm2 MdmX conf 48.6 | FLuc counter inactive
CN(c1ccc(C(=O)Nc2ccc(S(=O)(=O)N3CCCC3)cc2)cc1)S(C)(=O)=O	none
O=C(CSc1nc2nn(-c3ccccc3)c(=O)c-2c2n1CCCCC2)Nc1ccc(F)c(F)c1	Mdm2 MdmX PPI 55 (no result: Calb FLC, T cruzi repl) | Mdm2 MdmX conf inactive
Cc1ccc(-c2csc(NC(=O)CCCc3cccs3)n2)cc1	none (no result: CSC inhib)
CCCCCCCNC(=O)C1(CC2CC(c3ccccc3)=NO2)CCNCC1 (centres undefined)	Mdm2 MdmX PPI 53.9 (no result: Calb FLC, T cruzi repl) | Mdm2 MdmX conf inactive
O=C(N/N=C/c1cccs1)c1ccc(NC(=O)c2ccccc2Cl)cc1	none
O=C(Oc1c(CN2CCOCC2)cc(Cl)c2cccnc12)c1cccs1	Beta apoptosis 122, Calb FLC 101, Mdm2 MdmX PPI 65 | Mdm2 MdmX conf 43 | FLuc counter 43
O=C(CCCn1c(SCC(=O)Nc2ccccc2Cl)nc2ccccc2c1=O)NCC1CCCO1 (centres undefined)	none
CC(=O)Nc1c2c3c(cccc3n(C)c1=O)C(=O)c1ccccc1-2	none (no result: CSC inhib)
CCN(C(=O)Cc1c(C(=O)O)[nH]c2ccccc12)c1ccc(OC)cc1	none
Cc1nonc1OCCN1CCN(c2ccc([N+](=O)[O-])cc2)CC1	none
C#CCn1c(S(=O)(=O)Cc2ccccc2Cl)nc(-c2ccccc2)c1-c1ccccc1	Mdm2 MdmX PPI 73.3 | Mdm2 MdmX conf 47.0 | FLuc counter 84.4
CCN(CC)CCOc1ccc(/C(=C(\Cl)c2ccccc2)c2ccccc2)cc1	Mdm2 MdmX PPI 69, CSC inhib 103 (no result: NALP3 yeast inh) | Mdm2 MdmX conf inactive
Cc1ccc(N(CC(=O)NC2CCCCC2)S(=O)(=O)c2cccs2)cc1	Mdm2 MdmX PPI 66.1 | Mdm2 MdmX conf inactive
Cc1ccc(/C=N/NC(=O)c2cc(-c3cccnc3)nc3ccccc23)cc1	Mdm2 MdmX PPI 54 | Mdm2 MdmX conf 41 | FLuc counter 48
O=C(CN1CCOCC1)Nc1ncc(Cc2cccc(Cl)c2)s1	none
COc1cc(O)cc2cc3c(c(O)c12)C(=O)CC(C)(O)O3 (centres undefined)	Mdm2 MdmX PPI 57 (no result: Beta apoptosis, Calb FLC, T cruzi repl) | Mdm2 MdmX conf 53 | FLuc counter 60
O=C(NCC1CCCCC1)C1(CC2CC(c3ccc(Cl)cc3)=NO2)CCNCC1 (centres undefined)	Mdm2 MdmX PPI 66.5 | Mdm2 MdmX conf inactive
COc1ccc(NC2=CC(=O)CC(C)(C)C2)cc1OC	none
COc1ccc2cc3c(N)nn(C(=O)Cc4c[nH]c5ccccc45)c3nc2c1	Mdm2 MdmX PPI 93.2 | Mdm2 MdmX conf 98.1 | FLuc counter 52.1
CCn1nc(C)c(CN2CCCC(CO)(Cc3ccccc3)C2)c1C (centres undefined)	none
CCOC(=S)SCC(=O)Nc1nc(-c2ccccc2)cs1	Mdm2 MdmX PPI 60 | Mdm2 MdmX conf 57 | FLuc counter 100
O=C(NCc1cccs1)c1ccc(N2CCCCC2)nc1	none
FC(F)(F)c1cccc(NC(=S)NNC(=S)Nc2ccc(Cl)cc2)c1	Mdm2 MdmX PPI 80, CSC inhib 132, T cruzi repl 56 | Mdm2 MdmX conf inactive
CC(=O)Oc1ccccc1N(C(C)=O)S(=O)(=O)c1ccc2ccccc2c1	none (no result: Beta apoptosis)
C/C(=N\NC(=O)CCc1ccccc1)c1ccc(Br)cc1	none
COc1ccccc1C(CNC(=O)c1cccc(S(=O)(=O)NCc2ccccc2)c1)N(C)C (centres undefined)	none
CC(NC(=O)Nc1ccc(Cl)cc1)c1ccccc1 (centres undefined)	none
Cc1ccc(S(=O)(=O)N(C)Cc2ccc(-c3nnco3)cc2)cc1	none (no result: Beta apoptosis)
C/C(=N\NC(=O)c1cccc2ccccc12)c1ccccn1	Mdm2 MdmX PPI 95.9, T cruzi repl 63.9 (no result: Beta apoptosis, CSC inhib) | Mdm2 MdmX conf inactive | FLuc counter inactive
O=C(O)c1cc2n(n1)C(C(F)(F)F)CC(c1ccccc1)N2 (centres undefined)	none
O=C(O)c1ccccc1NC(=O)C(Cc1ccccc1)N1C(=O)c2ccccc2C1=O (centres undefined)	none
Cc1ccc(S(=O)(=O)N[C@@H](Cc2ccccc2)C(=O)CCl)cc1	Mdm2 MdmX PPI 80 (no result: Calb FLC, T cruzi repl) | Mdm2 MdmX conf inactive | FLuc counter 63
